Experimental data from PubChem BioAssay AID651999 (Sanford-Burnham Center for Chemical Genomics, 2013).
Values joined by “and” are separate entries in the source; they are usually repeats but may differ in a detail not shown here. Identical values can stand only once. In all, about 360,000 compounds went through this assay and about 1,400 (0.39%) were called active.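 How the source made its calls: active means pattern-corrected inhibition above about 35%, with an unprinted fluorescence ratio check between 0.5 and 1.5 (limit read from the data, passing the limit was not always enough); inactive means the rest.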 The list comes from a sample in which actives are over-represented; it also holds similar structures and randomly drawn compounds.

target: COP9 signalosome complex subunit 5 (Homo sapiens) (UniProt Q92905); test: CSN5 deneddylase inhibitors on cullin-RING ligase – biochemical, fluorescence polarization, uHTS, primary screen (AID 651999); conditions: Purified CSN, SCF-Nedd8-OG deneddylation, at 12.5 µM, hits give high values;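 further: 0% = enzyme with substrate and 100% = substrate without enzyme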
Sequence (Q92905 whole entry, looked up, one chain of several): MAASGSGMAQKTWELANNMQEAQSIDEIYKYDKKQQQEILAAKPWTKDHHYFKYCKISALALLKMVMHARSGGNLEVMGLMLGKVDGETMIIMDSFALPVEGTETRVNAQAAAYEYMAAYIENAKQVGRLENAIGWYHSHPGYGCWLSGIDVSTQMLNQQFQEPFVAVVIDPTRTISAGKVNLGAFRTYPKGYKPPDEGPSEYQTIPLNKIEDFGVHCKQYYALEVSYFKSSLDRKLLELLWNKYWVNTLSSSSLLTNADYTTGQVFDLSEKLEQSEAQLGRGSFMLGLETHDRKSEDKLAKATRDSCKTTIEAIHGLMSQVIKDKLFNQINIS
Method in brief: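 Assay system: Purified human Csn5 enzyme expressed in HEK293T cells | Amount: Enzyme 0.24 nM | Measured by: Fluorescence polarization readout | Medium: Tris/NaCl/DTT buffer, pH 7.5 | Compound dosing: One concentration, 12.5 µM, 0.25% DMSO | Times: 90 min incubation of compound, enzyme and substrate at room temperature | Control set: no-enzyme wells high, enzyme-with-substrate wells low | Read-out: % inhibition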

inhibition, inactive:
CC(Oc1ccc(-c2ccccc2)c(F)c1)c1ccn(S(=O)(=O)c2cccc3ccccc23)n1 (stereo not given) 3.61%, COc1ccc(CN2CN(C3CCCC3)CSC2=S)cc1 -9.41%, CCc1ccccc1OCC(=O)Nc1ccc2c(c1)OCCO2 1.42%, Cc1ccc(CNS(=O)(=O)c2ccc3c(c2)N(C)CCO3)cc1 -2.61%, COc1ccc(NC(=O)CC2SC(N3CCCCC3)=NC2=O)cc1OC (stereo not given) 0.22%, COC1=C/C(=C/c2c(N)n3nc(CC(=O)N4CCOCC4)sc3nc2=O)C=CC1=O 16.1%, COc1cccc(NC(=O)CN(C)C(=O)c2ccccc2CCc2ccccc2)c1 4.75%, O=C(O[C@H]1[C@H](Cc2ccccc2)NS(=O)(=O)[C@H]2C[C@@H]3C=C[C@]12O3)c1ccc([N+](=O)[O-])cc1 0.94%, COc1ccc2c(c1)OC(O)(C(F)(F)C(F)F)CC2=O (stereo not given) 2.02%, CCOC(=O)N1CCN(S(=O)(=O)N2CCCC(C(=O)NCCCN3CCC(C)CC3)C2)CC1 (stereo not given) 2.45%, Cc1ccc(-c2nnc(C)c(N3CC(C)OC(C)C3)n2)cc1 (stereo not given) 4.31%, COc1ccccc1N1CCN(C(=O)C(=O)N/N=C/c2ccccc2F)CC1 -1.85%, COc1cc(C=NC2CCCCC2)ccc1O 4.95%, CS(=O)(=O)c1ccc(-c2nnn(CC(=O)Nc3ccc4c(c3)OCCO4)n2)cc1 0.36%, N#Cc1cc([N+](=O)[O-])ccc1Oc1cccc(/C=N/NC(=O)c2ccc(Cl)cc2)c1 1.22%, CC(C)(C)c1ccc(C(=O)N2CCC(C(=O)N3CCCCC3)CC2)cc1 -2.5%, COC(=O)N/N=C/c1c[n+]([O-])c2ccccc2[n+]1[O-] -7.07%, COCc1cc(C)nc(Nc2cc(C)ccc2C)c1C#N 2.37%, CCC(C)N1C(=O)S/C(=C/c2ccc(Sc3nc4ccccc4[nH]3)o2)C1=O (stereo not given) 4.54%, Cc1c(CNCCc2ccccc2)c(C(=O)O)c(C)n1-c1ccccc1 -2.52%, CCc1nn(CCCN2CCN(c3cccc(Cl)c3)CC2)c(=O)n1CCOc1ccccc1 -4.47% and -2.79%, O=C(Cc1ccccc1)Nc1c(C(=O)N2CCCCCC2)cnn1-c1ccccc1 -1.5%, COc1cccc2c1C(=O)c1c(O)c3c(c(O)c1C2=O)CC(O)(C(C)=NNC(=O)c1ccc(Cl)c(Cl)c1)CC3OC1CC(N)C(O)C(C)O1 (stereo not given) -72.5%, C=CCc1ccc(OCCOc2cccc(/C=N/n3cnnc3)c2)c(OC)c1 0.99%, O=C(C1CCN(C2CCN(Cc3ccc4cc(F)ccc4n3)CC2)CC1)N1CCCC1 1%, Cc1cc2nc(-c3ccc(Cl)cc3)c(Cc3cccc(F)c3)n2c(C)c1Br 3.52%, O=c1ccc(-c2ccc(S(=O)(=O)Nc3ccccc3)o2)n[nH]1 6.31%, COC(=O)c1c(-c2cccs2)csc1NC(=O)CSc1ncnc2sc(C)c(C)c12 -5.37%, O=C1NC2(CCCCC2)N=C1c1ccccc1 -2.27%, CCN(CC(=O)NCC(=O)Nc1cccc(C)c1C)Cc1ccccc1 1.96%, C#CCOCCOCCOCCNc1nc(N2CCN(C(=O)C(Cc3ccc(O)cc3)n3cc(C(N)CC(C)C)nn3)CC2)nc(N2CCN(C(=O)C(Cc3ccc(O)cc3)n3cc(C(N)C(C)CC)nn3)CC2)n1 (stereo not given) 0.38%, O=C1CSC(c2ccc(Cl)cc2)N1 (stereo not given) -5.2%, C=CCn1c(SCc2cccc(F)c2)nc2cc(C(=O)N3CCC(C(N)=O)CC3)ccc2c1=O 0.76%, Cc1ccc(NC(=O)COc2ccc(-n3ccnc3)cc2)cc1Cl 0%, CC1CC(C)CN(S(=O)(=O)c2cccc3nonc23)C1 (stereo not given) 0.47%, CCOC(=O)C1CCN(C(=O)CC2C(=O)N(Cc3ccccc3)C(C)c3nc4ccccc4n32)CC1 (stereo not given) 4.78%, COc1cc(CN(C)Cc2nc3cc(C(F)(F)F)ccc3c(=O)[nH]2)ccc1OC(F)F 5.3%, COc1ccc(NC(=O)CSc2nnc(Cc3ccccc3)c(=O)n2N)cc1 2.76%, COC(=O)c1cc(NC(=O)CC2C(=O)NCCN2C(=O)c2ccc(F)cc2)cc(C(=O)OC)c1 (stereo not given) 0.24%, CNS(=O)(=O)c1ccc(N2CCCC2=O)c([N+](=O)[O-])c1 -1.32%, O=C(NCCCn1ccnc1)c1cc2c(s1)CCCC2 0.16%, O=C(COC(=O)c1cc(=O)[nH]c2ccccc12)Nc1nc(-c2cccc(Br)c2)cs1 3.39%, CCC(C)NC(=O)N[C@@H](CCSC)C(=O)O (stereo not given in full) -1.26%, COc1ccc(Cc2nnc(SCC(=O)N(c3ccccc3)C(C)C)n(N)c2=O)cc1 2.75%, CCCC/C(C)=N/NC(=O)NC1CCCCC1 -3.54%

inhibition, active:
COc1ccc(-n2c(SCC(=O)Nc3sc4c(c3C#N)CCCC4)nnc2-c2ccc(O)cc2)cc1 50.2%, Cc1ccc(C(=O)O)cc1-c1ccc(/C=C2\SC(=O)N(CC(=O)Nc3ccc4c(c3)OCO4)C2=O)o1 102%, COc1cc(/C=C(\C#N)c2nc3ccccc3[nH]2)ccc1O 73.3%, CC[n+]1cc(C)ccc1/C=C/c1ccc(N(C)C)cc1 35.4%, Cc1ccc(Cc2cnc(N)s2)o1 36.5%, COc1ccc2c(c1)c(=Cc1ccc(N(C)C)cc1)c1cc(-c3ccccc3)[n+](C)n12 61.6%, Cc1ccc(N=C2NC(=O)/C(=C/C=C/c3ccco3)S2)cc1C 51.9%, C=CCn1c(=S)[nH]c2scc(-c3ccco3)c2c1=O 35.8%, O=C(N/N=C/c1ccc(Cl)cc1)c1nc2ccc([N+](=O)[O-])cc2c(=O)[nH]1 56.7%, COc1cc(N2CCCC2)c(OC)cc1/C=C(/C#N)c1cccc(Br)c1 40.3%
